This is a sample that favours compounds with a hit; in the whole collection about 11% have one here.
D1 allo mod – D1 dopamine receptor (human) allosteric modulation; P21728; HEK293 D1, CRE-luciferase, dopamine EC30 potentiation; actives deviate in either direction; B-score at 10 µM; hit rate 5.9% among 58,000; AID 641;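 active means luminescence count or its row- and column-corrected plate score outside the 99.7% band of the plate's sample wells, on either side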
M1 antagonist – blocks the rat M1 muscarinic receptor response to acetylcholine; CHO-M1 cells, Fluo-4 calcium, ACh EC80 antagonist mode; stronger effect = lower value; B-score at 10 µM; hit rate 3.4% among 64,000; AID 628; P08482;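 active means calcium fluorescence response, raw or row-and-column corrected B-score, differing from the plate sample mean either way at a set confidence level, mostly lower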
M1 agonist – M1 muscarinic receptor agonism. CHO-M1 cells, Fluo-4 calcium fluorescence, agonist mode; stronger effect = higher value. hit rate 3% among 64,000. B-score at 10 µM. AID 626;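 active means fluorescence rise, raw or as B-score row- and column-corrected plate score, outside the 99.7% band of its plate's samples, either direction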
TNAP act DEA – activates human TNAP at intermediate phosphate acceptor concentration; P05186; activation factor at 20 µM; 64,000 tested, under 10 active; AID 813; purified TNAP, CDP-star luminescence, 100 mM DEA, 30 min; stronger effect = higher value; scale: 0 levamisole-inhibited, 1 vehicle-only enzyme;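 active means activation factor of at least 2 at 20 µM, relative to controls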
S1P3 agonist – agonists of human S1P3 receptor. activation, % at 4.5 µM. AID 373. S1P3 NFAT-BLA reporter cells, agonism, FRET ratio; relative to 1 µM S1P, basal subtracted. hit rate 0.1% among 60,000;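 active means activation above the screen-wide mean plus 3 SD, cut at about 4.5% in these data, passing the limit was not always enough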
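Measure – % activation relative to 1 µM S1P (100%), per plate · System – stable CHO line with human S1P3, Gα16, NFAT-BLA reporter · Timing – cells plated overnight, compound 4 h 37 °C, substrate 2 h RT · Technique – fluorescent BLA substrate, ex 405 nm, em 460/535 nm ratio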
S1P1 ag pot – agonists and agonism potentiators of human S1P1 receptor | activation, % at 9.5 µM | P21453 | S1P1 CRE-bla cells, forskolin, beta-lactamase FRET, potentiator mode; S1P1 agonist co-added at EC20, 2 nM; 100% = saturating reference agonist, 0% = basal | hit rate 0.57% among 56,000;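 active means activation above a cutoff set at the mean activation of all tested compounds plus 3 SD, cut at about 54% in these data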;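 further: forskolin at 4 µM as EC80 and the EC20 agonist is SEW2871; 100% = SEW2871 at its EC100 plus forskolin at EC80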
Target sequence (P21453 whole entry, looked up): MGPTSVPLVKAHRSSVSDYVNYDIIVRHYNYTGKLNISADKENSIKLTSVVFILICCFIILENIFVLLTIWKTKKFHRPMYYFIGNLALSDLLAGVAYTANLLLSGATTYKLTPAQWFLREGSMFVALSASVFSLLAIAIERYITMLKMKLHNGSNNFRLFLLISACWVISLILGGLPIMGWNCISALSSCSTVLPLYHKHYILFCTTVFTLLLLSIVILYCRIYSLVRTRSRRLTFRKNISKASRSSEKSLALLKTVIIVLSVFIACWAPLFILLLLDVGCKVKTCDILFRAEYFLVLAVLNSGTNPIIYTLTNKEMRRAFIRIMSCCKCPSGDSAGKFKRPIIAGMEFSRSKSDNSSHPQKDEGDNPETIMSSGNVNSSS
M1 ag confirm – confirmation of rat M1 muscarinic receptor agonists | CHO-M1 cells, Fluo-4 calcium fluorescence, agonist mode; actives lie on both sides | shares compounds with M1 agonist | AID 1488 | fluorescence change (max-min) at 10 µM | hit rate 19% among 1,700;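 active means fluorescence change differs from the solvent-only DMSO control mean at a set confidence level in both duplicate runs; inconclusive means differs from solvent-only control mean in just one of two runs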;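 further: an EC20 dose of acetylcholine follows compound addition during the same imaging run; raw fluorescence intensity difference in instrument units with no normalization to controls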
M4 ag counter – counter-screen for M1 agonists: activity at rat M4 receptor. fluorescence change (max-min) at 10 µM. hit rate 9% among 1,700. shares compounds with M1 agonist. CHO M4/Gqi5 cells, Fluo-4 calcium fluorescence, agonist mode; actives lie on both sides;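 active means fluorescence change differing from the plate's solvent-only control wells at 99.7% confidence in both duplicates, whether higher or lower; inconclusive means differs from solvent controls in only one of two duplicates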
Active calls of the source: *.

Screening Cc1ccc(S(=O)(=O)N2CCC(C(=O)OCC(=O)N3CCc4ccccc43)CC2)cc1 returned D1 allo mod -0.033, M1 antagonist 0.23, M1 agonist 0.36, TNAP act DEA 0.9, S1P3 agonist 0 and S1P1 ag pot 22.
O=C(c1ccccc1C(F)(F)F)N1CCN(S(=O)(=O)c2ccccc2)CC1 was read as D1 allo mod -0.36, M1 antagonist 0.0077, M1 agonist 0.021, TNAP act DEA 1, S1P3 agonist 0 and S1P1 ag pot -14.
`Cn1c(=O)c2c(nc(SCC(=O)NC3CCCCC3)n2C)n(C)c1=O` gave D1 allo mod 0.13, M1 antagonist -0.35, M1 agonist -0.6, TNAP act DEA 1, S1P3 agonist -1 and S1P1 ag pot -3.
CCCCCCn1c(-c2ccco2)nc2oc3cc(OC)ccc3c(=O)c2c1=O was read as D1 allo mod 0.59, M1 antagonist -0.83, M1 agonist -0.004, TNAP act DEA 0.9, S1P3 agonist -1 and S1P1 ag pot -34.
Screening CCOC(=O)c1ccc(NC(=O)c2cccc(S(=O)(=O)N3CCOCC3)c2)cc1 returned D1 allo mod 0.053, M1 antagonist -2.9*, M1 agonist 10*, TNAP act DEA 0.9, S1P3 agonist -1, S1P1 ag pot 22, M1 ag confirm -9.2 and M4 ag counter inconclusive.
Screening CCn1c(N)c(C(=O)NCC2CCCO2)sc1=S (stereo not given) returned D1 allo mod 1.7, M1 antagonist -0.083, M1 agonist 6.7*, TNAP act DEA 1, S1P3 agonist -1, S1P1 ag pot -9, M1 ag confirm -7.8 and M4 ag counter -3.5.
Screening Cc1ccc(OCc2nnc(SCc3nc4ccccc4[nH]3)n2Cc2ccco2)cc1 returned M1 antagonist -2.2, M1 agonist 5.5*, TNAP act DEA 1.2, S1P3 agonist -2, S1P1 ag pot 50, M1 ag confirm inconclusive and M4 ag counter -55.
`CCOCCn1c(=O)c2c(nc3n2CCN3c2ccc(CC)cc2)n(C)c1=O` gave D1 allo mod -0.84, M1 antagonist 0.52, M1 agonist 0.37, TNAP act DEA 0.9, S1P3 agonist -1 and S1P1 ag pot -12.
CCN1CCc2c(sc(N)c2C#N)C1 was read as D1 allo mod -0.36, M1 antagonist -1.5, M1 agonist 12*, TNAP act DEA 0.9, S1P3 agonist -1, M1 ag confirm 15 and M4 ag counter 3.3.
O=C1c2ccccc2C(=O)N1CCc1nc2ccccc2c(=O)n1Cc1ccco1 was read as D1 allo mod -0.47, M1 antagonist -1.4, M1 agonist 9.4*, TNAP act DEA 1, S1P3 agonist 0, S1P1 ag pot -24, M1 ag confirm -14 and M4 ag counter -14.
Screening CCn1c(SCC(=O)Nc2cccc(NC(=O)c3ccco3)c2)nnc1-c1cccs1 returned D1 allo mod 1.2, M1 antagonist -0.74, M1 agonist 4.2*, TNAP act DEA 0.9, S1P3 agonist -1, S1P1 ag pot 0, M1 ag confirm -10 and M4 ag counter -34.
COCCn1c(-c2ccccc2)nc2oc3ccccc3c(=O)c2c1=O was read as D1 allo mod 0.5, M1 antagonist 0.066, M1 agonist 2.4*, TNAP act DEA 1, S1P3 agonist -1, S1P1 ag pot 13, M1 ag confirm -25* and M4 ag counter -96*.
For CCc1ccc(NC(=O)CSc2nnc(-c3ccccn3)n2C)cc1 the results were D1 allo mod -0.04, M1 antagonist -0.089, M1 agonist 0.17, TNAP act DEA 0.9, S1P3 agonist 0 and S1P1 ag pot -18.
Cc1ccccc1C1CC(c2ccccc2OC(F)F)Nc2ncnn21 (stereo not given) was read as D1 allo mod 1.5, M1 antagonist 0.64, M1 agonist -0.36, TNAP act DEA 0.9, S1P3 agonist -1 and S1P1 ag pot 2.
Screening Cc1ccc2c(c1)c1cccc3c1n2CCN3CCC(N)=O returned D1 allo mod 0.43, M1 antagonist -0.62, M1 agonist 0.41, TNAP act DEA 0.8 and S1P3 agonist 0.
For CC1(C)Cc2c(C#N)c(SCCOc3ccccc3)nc(N3CCOCC3)c2CO1 the results were M1 antagonist -0.33, M1 agonist 4.1*, TNAP act DEA 1.1, S1P3 agonist -4, S1P1 ag pot 6, M1 ag confirm -9.7 and M4 ag counter inconclusive.
`O=C(Nc1ccccc1NC(=O)c1c(F)c(F)c(F)c(F)c1F)c1c(F)c(F)c(F)c(F)c1F` gave D1 allo mod -1.1, M1 antagonist -1.6, M1 agonist 2.9*, TNAP act DEA 1, S1P3 agonist -1, S1P1 ag pot -14, M1 ag confirm -4.4 and M4 ag counter inconclusive.
`Cc1cc2cc(CCNC(=O)c3ccc(Br)o3)c(=O)[nH]c2cc1C` gave D1 allo mod 0.41, M1 antagonist -1.1, M1 agonist 3.7*, TNAP act DEA 0.9, S1P3 agonist -1, S1P1 ag pot -10, M1 ag confirm -15 and M4 ag counter -26.
`Nc1nc(NC(=O)c2cccc(S(=O)(=O)N3CCCCCC3)c2)nc(-c2ccccc2)n1` gave M1 antagonist -0.26, M1 agonist -0.75 and TNAP act DEA 0.9.
CCOc1cc(C2C(C#N)=C(N)OC(C)=C2C(C)=O)cc(Br)c1O (stereo not given) was read as D1 allo mod 0.32, M1 antagonist -0.027, M1 agonist 23*, TNAP act DEA 0.8, S1P3 agonist 0, S1P1 ag pot -11, M1 ag confirm 180* and M4 ag counter 170*.
Screening COCCn1c(C)cc(C(=O)COc2nc3ccccc3nc2C)c1C returned D1 allo mod -1.8, M1 antagonist 1, M1 agonist 5.2*, TNAP act DEA 1, S1P3 agonist 0, S1P1 ag pot 21, M1 ag confirm -9.6 and M4 ag counter -14.
Screening CCn1c(=O)c2c(nc(SCC(=O)NCC3CCCO3)n2C)n(C)c1=O (stereo not given) returned D1 allo mod 0.67, M1 antagonist 0.031, M1 agonist -0.53, TNAP act DEA 0.9, S1P3 agonist 0 and S1P1 ag pot -3.
